Data as given in ChEMBL document CHEMBL1157359, “Binding of ceftobiprole and comparators to the penicillin-binding proteins of Escherichia coli, Pseudomonas aeruginosa, Staphylococcus aureus, and Streptococcus pneumoniae” (Antimicrob Agents Chemother, 2007).
Converted amounts (≈) assume the structure as drawn.

Assays:
[1] = Inhibition of bocillin FL binding to penicillin-resistant Streptococcus pneumoniae OC 8819 penicillin-binding protein 1a
In short: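 Whole S. pneumoniae cells were used rather than isolated membranes. Cells were competed with drug and then labeled with Bocillin FL, and PBP bands were visualized by fluorescence imaging. IC50 is the drug concentration that inhibits Bocillin FL binding to each PBP by 50% relative to a no-drug control.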

[2] = target: T1, MecA (Staphylococcus aureus, UniProt Q7DHH4); experiment: Inhibition of bocillin FL binding to methicillin-resistant Staphylococcus aureus OC 3726 penicillin-binding protein 2a
T1 sequence (Q7DHH4 whole entry): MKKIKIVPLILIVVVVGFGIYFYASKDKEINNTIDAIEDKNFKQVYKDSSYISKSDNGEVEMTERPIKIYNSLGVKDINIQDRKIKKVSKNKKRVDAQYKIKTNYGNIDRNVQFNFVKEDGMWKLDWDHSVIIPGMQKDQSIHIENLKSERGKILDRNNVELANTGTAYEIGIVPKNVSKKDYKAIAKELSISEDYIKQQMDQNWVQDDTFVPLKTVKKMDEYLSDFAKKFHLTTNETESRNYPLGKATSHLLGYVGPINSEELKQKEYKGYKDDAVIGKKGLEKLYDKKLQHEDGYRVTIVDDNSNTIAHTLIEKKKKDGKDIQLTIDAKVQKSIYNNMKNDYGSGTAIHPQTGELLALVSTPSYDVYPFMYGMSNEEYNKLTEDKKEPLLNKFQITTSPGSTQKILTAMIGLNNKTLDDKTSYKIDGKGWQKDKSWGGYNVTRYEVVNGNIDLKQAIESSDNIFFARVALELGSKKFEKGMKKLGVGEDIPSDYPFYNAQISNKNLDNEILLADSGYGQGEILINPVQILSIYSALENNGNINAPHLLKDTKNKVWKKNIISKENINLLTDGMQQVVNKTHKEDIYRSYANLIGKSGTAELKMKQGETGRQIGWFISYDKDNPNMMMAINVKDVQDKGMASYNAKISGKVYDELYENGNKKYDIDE
In short: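 OC 3726 membranes were first preincubated with 1 mg/ml clavulanic acid to saturate all PBPs except PBP2a. Drug was then added (0.16 μg/ml to 50 μg/ml), followed by Bocillin FL labeling and fluorescence imaging. IC50 is 50% inhibition of PBP2a labeling compared with the no-drug (0 μg/ml) sample.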

[3] = Inhibition of bocillin FL binding to Escherichia coli MC4100 penicillin-binding protein 4
In short: (§1)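 Isolated E. coli MC4100 PBPs were competed with 10 drug concentrations from 0.016 μg/ml to 8 μg/ml, then labeled with Bocillin FL. Fluorescent PBP bands were imaged. IC50 is the concentration giving 50% inhibition of Bocillin FL binding to each PBP relative to a no-drug control.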

[4] = target: T2, Cell shape peptidoglycan synthetase penicillin-binding protein 2 (Escherichia coli, UniProt Q2TL65); experiment: Inhibition of bocillin FL binding to Escherichia coli MC4100 penicillin-binding protein 2
T2 sequence (Q2TL65 whole entry): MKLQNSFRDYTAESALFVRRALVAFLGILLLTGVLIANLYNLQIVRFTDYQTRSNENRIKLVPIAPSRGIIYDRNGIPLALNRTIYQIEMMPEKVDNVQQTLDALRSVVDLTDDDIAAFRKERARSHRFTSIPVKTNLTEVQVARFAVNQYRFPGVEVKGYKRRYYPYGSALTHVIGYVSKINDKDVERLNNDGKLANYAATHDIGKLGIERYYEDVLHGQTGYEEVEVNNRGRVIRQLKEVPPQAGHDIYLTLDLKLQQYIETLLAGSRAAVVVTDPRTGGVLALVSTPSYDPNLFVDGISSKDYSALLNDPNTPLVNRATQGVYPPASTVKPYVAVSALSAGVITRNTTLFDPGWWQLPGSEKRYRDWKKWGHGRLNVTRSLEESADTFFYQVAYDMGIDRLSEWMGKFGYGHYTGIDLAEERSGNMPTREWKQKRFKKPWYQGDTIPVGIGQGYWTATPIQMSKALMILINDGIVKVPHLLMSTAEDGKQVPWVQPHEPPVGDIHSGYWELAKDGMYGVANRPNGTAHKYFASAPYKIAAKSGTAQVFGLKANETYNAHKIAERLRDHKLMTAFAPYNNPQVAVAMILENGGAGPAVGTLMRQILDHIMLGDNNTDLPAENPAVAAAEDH
In short: (§2)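 Isolated E. coli MC4100 PBPs; competition with drug at 10 concentrations, 0.016 μg/ml to 8 μg/ml, then Bocillin FL labeling. Gel bands visualized by imaging. IC50 is the concentration giving 50% inhibition of Bocillin FL binding relative to a no-drug control.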

[5] = Inhibition of bocillin FL binding to Escherichia coli MC4100 penicillin-binding protein 1a; in short: as §2
[6] = Inhibition of bocillin FL binding to Escherichia coli MC4100 penicillin-binding protein 6; in short: as §1
[7] = tested on: Staphylococcus aureus; experiment: Antibacterial activity against methicillin-resistant Staphylococcus aureus OC 3726 by CLSI method; format: functional
[8] = Inhibition of bocillin FL binding to Escherichia coli MC4100 penicillin-binding protein 3; in short: as §1
[9] = Inhibition of bocillin FL binding to Escherichia coli MC4100 penicillin-binding protein 5; in short: as §1
[10] = tested on: Escherichia coli; experiment: Antibacterial activity against Escherichia coli MC4100 by CLSI method; format: functional
[11] = tested on: Streptococcus pneumoniae; experiment: Antibacterial activity against penicillin-susceptible Streptococcus pneumoniae OC 8865 by CLSI method; format: functional
[12] = Inhibition of bocillin FL binding to Escherichia coli MC4100 penicillin-binding protein 1b; in short: as §1

`Nc1nc(/C(=N/O)C(=O)N[C@@H]2C(=O)N3C(C(=O)O)=C(/C=C4\CCN([C@@H]5CCNC5)C4=O)CS[C@H]23)ns1` [CEFTOBIPROLE] gave an IC50 [1] of 0.1 µg/mL (≈ 0.187 µM), an IC50 [2] of 1680 nM and an IC50 [3] of 0.5 µg/mL (≈ 0.935 µM). It also gave an IC50 [4] of 374 nM, an IC50 [5] of 0.3 µg/mL (≈ 0.561 µM) and an IC50 [6] of 3 µg/mL (≈ 5.61 µM). The MIC [7] was 2 µg/mL (≈ 3.74 µM), the IC50 [8] was 0.2 µg/mL (≈ 0.374 µM) and the IC50 [9] was > 8 µg/mL. For the same compound, the MIC [10] was 0.03 µg/mL (≈ 0.0561 µM), the MIC [11] was 0.008 µg/mL (≈ 0.015 µM) and the IC50 [12] was 8 µg/mL (≈ 15 µM).
In the case of `CC(C)(O/N=C(\C(=O)N[C@@H]1C(=O)N2C(C(=O)[O-])=C(C[n+]3ccccc3)CS[C@H]12)c1csc(N)n1)C(=O)O` [CEFTAZIDIME], the IC50 [2] is reported as > 91500 nM, the IC50 [3] is reported as > 4 µg/mL and the IC50 [4] is reported as 7320 nM. For the same compound, the IC50 [5] was 1.1 µg/mL (≈ 2.01 µM), the IC50 [6] was > 4 µg/mL and the MIC [7] was > 128 µg/mL. For the same compound, the IC50 [8] was 0.07 µg/mL (≈ 0.128 µM), the IC50 [9] was > 4 µg/mL and the MIC [10] was 0.12 µg/mL (≈ 0.22 µM). It also gave an IC50 [12] of 1.1 µg/mL (≈ 2.01 µM).
For `CO/N=C(\C(=O)N[C@@H]1C(=O)N2C(C(=O)O)=C(CSc3nc(=O)c(O)nn3C)CS[C@H]12)c1csc(N)n1` (stereo in doubt) [CEFTRIAXONE], the IC50 [1] was 0.02 µg/mL (≈ 0.0361 µM), the IC50 [2] was > 90200 nM and the IC50 [3] was 0.4 µg/mL (≈ 0.721 µM). The IC50 [4] was 361 nM, the IC50 [5] was 0.2 µg/mL (≈ 0.361 µM) and the IC50 [6] was > 8 µg/mL. For the same compound, the MIC [7] was > 64 µg/mL, the IC50 [8] was < 0.01 µg/mL and the IC50 [9] was 6 µg/mL (≈ 10.8 µM). It also gave an MIC [10] of 0.06 µg/mL (≈ 0.108 µM), an MIC [11] of 0.03 µg/mL (≈ 0.0541 µM) and an IC50 [12] of 0.5 µg/mL (≈ 0.902 µM).
